Experimental findings from ChEMBL document CHEMBL1152648, “Synthesis and biological evaluation of epothilone A dimeric compounds” (Bioorg Med Chem, 2009) are described below.

≈ marks a conversion by molar mass, not a printed value.

By IC50 is commonly meant the point on the concentration scale where inhibition reaches its midpoint. A lower IC50 goes with higher potency. By MIC is commonly meant the smallest concentration in the dilution series that meets the test's criterion for growth inhibition.

One test deals with A549. Description: Cytotoxicity against human A549 cells after 72 hrs by methylene blue assay. It counts as functional, cell-based. The following applies: A549, 72 h. A digest of the protocol: (§1)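 Cells exposed to compounds for 72 h, then fixed. Protein content quantified by methylene blue staining. IC50 is 50% inhibition of control growth. Means ± SD of three independent experiments.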

For a further test, the system named is MCF7. The test is described as follows: Cytotoxicity against human MCF7 cells after 72 hrs by methylene blue assay. It counts as functional, cell-based. The following applies: MCF7, 72 h. A digest of the protocol: as §1
The subject of a further test is HT-1080. The test is described as follows: Cytotoxicity against human HT1080 cells after 3 days by MTT assay. The following applies: HT-1080, 72 h. It counts as functional, cell-based. A digest of the protocol:
(§2)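 Cells (3 × 10^3 BAE or 2 × 10^3 HT1080) in their growth media with serial compound dilutions, 3 days, 37 °C, 5% CO2. MTT added for 4 h, formazan dissolved in 0.04 N HCl–2-propanol, read at 550 nm. Triplicate determinations. IC50 is the concentration giving 50% cell survival. Means ± SD of three independent experiments.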

Test [1] can be described thus: Cytotoxicity against mouse betaD10 cells after 96 hrs by MTS assay. The class given is functional, cell-based. A digest of the protocol:
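βD10 lung tumor cells from c-myc/c-raf double transgenic mice seeded at 10^3 cells/well and left to attach 24 h. Compounds added in medium at various concentrations for 24 or 96 h. MTS/PES reagent then 1 h at 37 °C, absorbance at 490 nm. Quintuplicates, expressed as % of control.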
On the technique in general: Tetrazolium assays rely on reduction of a dye to a coloured formazan, in cell work by metabolically active cells.

Test [2] can be described thus: Cytotoxicity against BAEC. The following applies: Bos taurus. A digest of the protocol: as §2
Test [3] in a line: Antiangiogenic activity in BAEC assessed as inhibition of tube formation after 7 hrs by cell differentiation assay. The following applies: Bos taurus. The class given is functional. A digest of the protocol: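 BAE cells (5 × 10^4) in DMEM plated on polymerized Matrigel (about 10.5 mg/mL), compounds added at different amounts, 37 °C, 5% CO2, 7 h. Cord/tube formation photographed at 200×. Each concentration tested in duplicate, scored by two observers.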

Test [4] in a line: Antiangiogenic activity in BAEC assessed as inhibition cell migration after 24 hrs by […] migration assay. The class given is functional. The following applies: Bos taurus. A digest of the protocol:
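BAE monolayers grown to confluence, wounded with pipette tips to give one acellular 1 mm-wide lane per well, washed, then given complete medium with or without test compounds. Same wounded areas photographed at 0, 7 and 24 h under microscope.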

Test [5] deals with T1, Tubulin (Sus scrofa) (UniProt P02554+P02550). Description: Induction of pig brain tubulin polymerization at 5 uM.
In test [6] the target is T1, Tubulin (Sus scrofa). The test is described as follows: Induction of pig brain tubulin polymerization at 10 uM.

T1 sequence (P02550 whole entry, looked up): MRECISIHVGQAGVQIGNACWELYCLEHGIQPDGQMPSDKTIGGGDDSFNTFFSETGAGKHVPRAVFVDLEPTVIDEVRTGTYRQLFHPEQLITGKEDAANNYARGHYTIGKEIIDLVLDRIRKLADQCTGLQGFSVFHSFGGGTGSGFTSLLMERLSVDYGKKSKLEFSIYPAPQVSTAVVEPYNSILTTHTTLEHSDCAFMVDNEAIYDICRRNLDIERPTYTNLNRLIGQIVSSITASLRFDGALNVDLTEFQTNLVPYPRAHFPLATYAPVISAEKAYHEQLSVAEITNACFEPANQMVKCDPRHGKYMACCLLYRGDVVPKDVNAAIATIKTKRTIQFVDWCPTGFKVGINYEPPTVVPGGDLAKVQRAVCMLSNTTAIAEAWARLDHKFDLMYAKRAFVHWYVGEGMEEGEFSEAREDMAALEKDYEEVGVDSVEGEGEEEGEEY
T1 sequence (P02554 whole entry, looked up): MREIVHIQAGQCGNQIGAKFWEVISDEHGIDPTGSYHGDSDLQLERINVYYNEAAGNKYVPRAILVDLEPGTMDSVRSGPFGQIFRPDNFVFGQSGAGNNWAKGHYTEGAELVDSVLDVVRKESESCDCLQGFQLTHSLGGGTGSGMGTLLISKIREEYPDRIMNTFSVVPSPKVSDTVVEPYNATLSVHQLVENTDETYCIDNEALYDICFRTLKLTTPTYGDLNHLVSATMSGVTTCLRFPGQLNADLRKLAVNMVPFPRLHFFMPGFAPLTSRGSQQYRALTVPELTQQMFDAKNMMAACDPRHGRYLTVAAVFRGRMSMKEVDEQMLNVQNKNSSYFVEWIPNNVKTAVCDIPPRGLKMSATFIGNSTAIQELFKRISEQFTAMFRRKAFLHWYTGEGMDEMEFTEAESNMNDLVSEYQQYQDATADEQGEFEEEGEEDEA

With `C/C(=C\c1csc(C)n1)[C@@H]1C[C@@H]2O[C@@H]2CCC[C@H](C)[C@H](OC(=O)CCCCCCC(=O)O[C@H]2[C@@H](C)CCC[C@H]3O[C@H]3C[C@@H](/C(C)=C/c3csc(C)n3)OC(=O)C[C@H](O)C(C)(C)C(=O)[C@@H]2C)[C@@H](C)C(=O)C(C)(C)[C@@H](O)CC(=O)O1`, the IC50 in the test on A549 was 316 nM; in the test on MCF7, 321 nM; in the test on HT-1080 it was 17 nM; in test [1] it was 2500 nM; in test [2] it was 20 nM. The MIC in [3] and in test [4] was 0.1 µM (≈ 0.113 µg/mL) each time. Further, the % tubulin polymerization at Tubulin (Sus scrofa) [5] came out at 0.7%; on Tubulin (Sus scrofa) [6] it was 0.3%.

For `C/C(=C\c1csc(C)n1)[C@@H]1C[C@@H]2O[C@@H]2CCC[C@H](C)[C@H](O)[C@@H](C)C(=O)C(C)(C)[C@@H](O)CC(=O)O1` [EPOTHILONE A], the IC50 in the test with A549 came out at 2.6 nM; with MCF7, 2.5 nM; in the test on HT-1080, 1.3 nM; in test [1] it was 70 nM; in [2] it was 0.7 nM. Moreover, the MIC in [3] and in test [4] was 0.005 µM (≈ 0.00247 µg/mL) each time. Besides, the % tubulin polymerization came to 92.2% at Tubulin (Sus scrofa) [5] and 99.8% on Tubulin (Sus scrofa) [6].

`C/C(=C\c1csc(C)n1)[C@@H]1C[C@@H]2O[C@@H]2CCC[C@H](C)[C@H](OC(=O)CCCCC(=O)O[C@H]2[C@@H](C)CCC[C@H]3O[C@H]3C[C@@H](/C(C)=C/c3csc(C)n3)OC(=O)C[C@H](O)C(C)(C)C(=O)[C@@H]2C)[C@@H](C)C(=O)C(C)(C)[C@@H](O)CC(=O)O1`: the IC50 in the test on A549 turned out to be 405 nM; in the test with MCF7, 412 nM; in the test on HT-1080 it was 69 nM; in test [1], 70500 nM; in test [2] it was 40 nM. In addition, the MIC in [3] and in [4] was 0.1 µM (≈ 0.11 µg/mL) in each case. The % tubulin polymerization at Tubulin (Sus scrofa) [5] is 0.2%; on Tubulin (Sus scrofa) [6], 0.7%.

On to `C/C(=C\c1csc(C)n1)[C@@H]1C[C@@H]2O[C@@H]2CCC[C@H](C)[C@H](OC(=O)CCCCCCCCC(=O)O[C@H]2[C@@H](C)CCC[C@H]3O[C@H]3C[C@@H](/C(C)=C/c3csc(C)n3)OC(=O)C[C@H](O)C(C)(C)C(=O)[C@@H]2C)[C@@H](C)C(=O)C(C)(C)[C@@H](O)CC(=O)O1`, for which the IC50 worked out at 956 nM in the test on A549; 1030 nM with MCF7; 13 nM with HT-1080; 5020 nM in [1]; 39 nM in [2]. Also, the minimum inhibitory concentration (MIC) came out at 0.05 µM (≈ 0.0577 µg/mL) in [3] and 0.1 µM (≈ 0.115 µg/mL) in test [4]. In addition, the % tubulin polymerization at Tubulin (Sus scrofa) [5] worked out at 0.1%; at Tubulin (Sus scrofa) [6], 0.6%.

Turning to `C/C(=C\c1csc(C)n1)[C@@H]1C[C@@H]2O[C@@H]2CCC[C@H](C)[C@H](OC(=O)CCSSCCC(=O)O[C@H]2[C@@H](C)CCC[C@H]3O[C@H]3C[C@@H](/C(C)=C/c3csc(C)n3)OC(=O)C[C@H](O)C(C)(C)C(=O)[C@@H]2C)[C@@H](C)C(=O)C(C)(C)[C@@H](O)CC(=O)O1`, the concentration for half-maximal inhibition (IC50) with A549 worked out at 367 nM; in the test on MCF7, 379 nM; in the test with HT-1080, 43 nM; in test [1], 3.3 nM; in [2], 111 nM. For the same compound, the values for the MIC in test [3] and in test [4] were 0.05 µM (≈ 0.0581 µg/mL) and 0.1 µM (≈ 0.116 µg/mL), respectively. For the same compound, the % tubulin polymerization worked out at 0% at Tubulin (Sus scrofa) [5] and 0.2% at Tubulin (Sus scrofa) [6].

In the case of `C/C(=C\c1csc(C)n1)[C@@H]1C[C@@H]2O[C@@H]2CCC[C@H](C)[C@H](OC(=O)CSSCC(=O)O[C@H]2[C@@H](C)CCC[C@H]3O[C@H]3C[C@@H](/C(C)=C/c3csc(C)n3)OC(=O)C[C@H](O)C(C)(C)C(=O)[C@@H]2C)[C@@H](C)C(=O)C(C)(C)[C@@H](O)CC(=O)O1`, the concentration for half-maximal inhibition (IC50) in the test with A549 is 319 nM; with MCF7 it was 357 nM; in the test on HT-1080, 290 nM; in [1], 1000 nM; in test [2], 29 nM. The minimum inhibitory concentration (MIC) stood at 0.1 µM (≈ 0.113 µg/mL) in test [3] and 0.05 µM (≈ 0.0567 µg/mL) in test [4]. Moreover, the figures for the % tubulin polymerization at Tubulin (Sus scrofa) [5] and on Tubulin (Sus scrofa) [6] were 0.3% and 1%, respectively.

As for `C/C(=C\c1csc(C)n1)[C@@H]1C[C@@H]2O[C@@H]2CCC[C@H](C)[C@H](OC(=O)CCCSSCCCC(=O)O[C@H]2[C@@H](C)CCC[C@H]3O[C@H]3C[C@@H](/C(C)=C/c3csc(C)n3)OC(=O)C[C@H](O)C(C)(C)C(=O)[C@@H]2C)[C@@H](C)C(=O)C(C)(C)[C@@H](O)CC(=O)O1`, the IC50 was 383 nM in the test on A549; 432 nM with MCF7; 71 nM in the test with HT-1080; 2000 nM in test [1]; 133 nM in [2]. Moreover, the minimal inhibitory concentration (MIC) in [3] and in test [4] was 0.1 µM (≈ 0.119 µg/mL) in each case. Also, the % tubulin polymerization at Tubulin (Sus scrofa) [5] amounted to 0.5%; at Tubulin (Sus scrofa) [6], 0.2%.
